As a reminder, the EC50 is the concentration at which the effect is half-maximal.

Calls of active or inactive are those of the source. The calls are words filed in the database; no cut-off is given here.

This passage reports Efficacy, EC50 and Activity results from ChEMBL document CHEMBL2034830, “Pyrazole[3,4-e][1,4]thiazepin-7-one derivatives as a novel class of Farnesoid X Receptor (FXR) agonists” (Bioorg Med Chem, 2012).

Assay [1] deals with T1, Bile acid receptor (Homo sapiens) (UniProt Q96RI1).
T1 sequence (whole entry): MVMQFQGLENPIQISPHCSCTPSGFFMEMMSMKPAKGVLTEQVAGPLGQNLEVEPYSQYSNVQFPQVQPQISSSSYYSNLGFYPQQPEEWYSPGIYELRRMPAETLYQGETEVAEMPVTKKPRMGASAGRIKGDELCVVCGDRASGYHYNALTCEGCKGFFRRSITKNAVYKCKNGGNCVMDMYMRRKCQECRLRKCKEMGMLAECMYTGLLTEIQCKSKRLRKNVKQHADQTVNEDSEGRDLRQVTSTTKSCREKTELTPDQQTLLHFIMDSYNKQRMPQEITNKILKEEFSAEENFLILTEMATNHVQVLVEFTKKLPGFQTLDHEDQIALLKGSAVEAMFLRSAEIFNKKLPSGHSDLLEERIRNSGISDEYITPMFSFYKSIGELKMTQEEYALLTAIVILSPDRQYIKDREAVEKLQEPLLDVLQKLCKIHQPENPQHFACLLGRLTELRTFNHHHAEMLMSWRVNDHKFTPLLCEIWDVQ
The assay can be described thus: Agonist activity at human GST-tagged FXR ligand binding domain assessed as recruitment of Src-1 peptide […] by AlphaScreen assay relative to 10 uM of CDCA.

The next assay addresses T2, Bile acid receptor (Homo sapiens, UniProt Q96RI1).
T2 sequence (Q96RI1 whole entry): T1 sequence (whole entry)
The assay is described as follows: Agonist activity at human GST-tagged FXR ligand binding domain assessed as recruitment of Src-1 peptide […] by AlphaScreen assay. For orientation: Bead proximity is the source of the signal in Alpha formats.

The target of assay [2] is T1, Bile acid receptor (Homo sapiens). The assay is described as follows: Induction of FXR-mediated down-regulation of Cyp7alpha1 gene in human HepG2 cells after 18 hrs by qRT-PCR analysis. Format: cell-based. The method, boiled down: (§1)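 HepG2 cells were stimulated for 18 h with increasing compound concentrations. Total RNA was random reverse-transcribed, and 10 ng template was run in SYBR Green real-time PCR with 0.3 μM of each primer. Cycling was 95 °C 3 min, then 45 cycles of 95 °C 10 s and 60 °C 30 s, in triplicate. Expression is given as ΔCT against an endogenous control, and relative expression as ΔΔCT.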
For orientation: Real-time PCR tracks product formation cycle by cycle.

The target is the same in assay [3]. The assay can be described thus: Induction of FXR-mediated upregulation of Bsep gene in human HepG2 cells after 18 hrs by qRT-PCR analysis. In kind it is cell-based. In outline:
as §1

For assay [4] the target is unchanged. The assay is described as follows: Induction of FXR-mediated upregulation of Ostbeta gene in human HepG2 cells after 18 hrs by qRT-PCR analysis relative to obeticholic acid. Format: cell-based. In outline:
as §1

Regarding `COc1ccc(C2SC(C)C(=O)Nc3c2c(C)nn3-c2ccccc2C)c(OC)c1` (configuration not stated), the Efficacy in assay [1] is 63%. At Bile acid receptor (read-out: EC50), the EC50 is 10500 nM.

As to `Cc1nn(-c2ccccc2F)c2c1C(c1ccc(Oc3ccccc3)cc1)SC(C)C(=O)N2` (mixture of isomers), the Efficacy in assay [1] worked out at 72%. Moreover, at Bile acid receptor (read-out: EC50), the half-maximal effective concentration (EC50) amounted to 3900 nM.

In the case of `Cc1nn(-c2ccccc2Cl)c2c1C(c1ccc(Oc3ccccc3)cc1)SC(C)C(=O)N2` (mixture of isomers), the Efficacy in assay [1] turned out to be 57%. In addition, the EC50 at Bile acid receptor (read-out: EC50) stood at 2700 nM.

For `Cc1nn(-c2ccccc2Br)c2c1C(c1ccc(Oc3ccccc3)cc1)SC(C)C(=O)N2` (mixture of isomers), the Efficacy in assay [1] stood at 84%. The EC50 at Bile acid receptor (read-out: EC50) came to 1800 nM.

In the case of `Cc1ccccc1-n1nc(C)c2c1NC(=O)[C@H](C)S[C@@H]2c1ccc(-c2ccccc2)cc1` (racemic), the Efficacy in assay [1] stood at 24%. Also, the EC50 at Bile acid receptor (read-out: EC50) was found to be 990 nM.

With `COc1ccccc1-c1ccc([C@H]2S[C@@H](C)C(=O)Nc3c2c(C)nn3-c2ccccc2C)cc1` (racemic), the Efficacy in assay [1] was found to be 50%. The EC50 at Bile acid receptor (read-out: EC50) was 1100 nM.

`COc1cccc(-c2ccc([C@H]3S[C@@H](C)C(=O)Nc4c3c(C)nn4-c3ccccc3C)cc2)c1` (racemic): the Efficacy in assay [1] amounted to 41%. The EC50 on Bile acid receptor (read-out: EC50) turned out to be 1800 nM.

Take `COc1ccc(-c2ccc([C@H]3S[C@@H](C)C(=O)Nc4c3c(C)nn4-c3ccccc3C)cc2)cc1` (racemic): the Efficacy in assay [1] amounted to 38%. Moreover, the EC50 on Bile acid receptor (read-out: EC50) is 1200 nM.

Take `CCOc1cccc(-c2ccc([C@H]3S[C@@H](C)C(=O)Nc4c3c(C)nn4-c3ccccc3C)cc2)c1` (racemic): in assay [1], the Efficacy turned out to be 13%. The EC50 on Bile acid receptor (read-out: EC50) was determined as 3500 nM.

For the compound `COC(=O)c1cccc(-c2ccc([C@H]3S[C@@H](C)C(=O)Nc4c3c(C)nn4-c3ccccc3C)cc2)c1` (racemic), on Bile acid receptor, the EC50 entry is “Not Active”.

As to `COC(=O)c1ccc(-c2ccc([C@H]3S[C@@H](C)C(=O)Nc4c3c(C)nn4-c3ccccc3C)cc2)cc1` (racemic), the EC50 result on Bile acid receptor is given as “Not Active”.

Consider `Cc1ccccc1-n1nc(C)c2c1NC(=O)[C@H](C)S[C@@H]2c1ccc(-c2ccco2)cc1` (racemic), for which the Efficacy in assay [1] was determined as 32%. Moreover, on Bile acid receptor (read-out: EC50), the EC50 was found to be 3600 nM.

Take `Cc1ccccc1-n1nc(C)c2c1NC(=O)[C@H](C)S[C@@H]2c1ccc(-c2ccoc2)cc1` (racemic): the Efficacy in assay [1] came to 40%. For the same compound, at Bile acid receptor (read-out: EC50), the EC50 was found to be 3500 nM.

For the compound `Cc1ccccc1-n1nc(C)c2c1NC(=O)[C@H](C)S[C@@H]2c1ccc(-c2cccc(C(=O)O)c2)cc1` (racemic), the half-maximal effective concentration (EC50) entry on Bile acid receptor is given as “Not Active”.

Take `Cc1ccccc1-n1nc(C)c2c1NC(=O)[C@H](C)S[C@@H]2c1ccc(-c2ccc(C(=O)O)cc2)cc1` (racemic): at Bile acid receptor, the EC50 entry is “Not Active”.

`Cc1ccccc1-n1nc(C)c2c1NC(=O)[C@H](C)S[C@@H]2c1ccc(/C=C/c2ccccc2)cc1` (racemic): on Bile acid receptor, the EC50 entry is recorded as “Not Active”.

For the compound `Cc1ccccc1-n1nc(C)c2c1NC(=O)[C@H](C)S[C@@H]2c1ccc(-c2cccs2)cc1` (racemic), the Efficacy in assay [1] amounted to 85%. On Bile acid receptor (read-out: EC50), the EC50 was found to be 2600 nM.

As for `Cc1ccccc1-n1nc(C)c2c1NC(=O)[C@H](C)S[C@@H]2c1ccc(-c2ccsc2)cc1` (racemic), the Efficacy in assay [1] is 68%. For the same compound, the 50% effective concentration (EC50) at Bile acid receptor (read-out: EC50) was 1400 nM.

For `Cc1ccccc1-n1nc(C)c2c1NC(=O)[C@H](C)S[C@@H]2c1ccc(-c2cc3ccccc3o2)cc1` (racemic), in assay [1], the Efficacy stood at 17%. In addition, the EC50 at Bile acid receptor (read-out: EC50) came out at 1500 nM.

Turning to `Cc1ccccc1-n1nc(C)c2c1NC(=O)[C@H](C)S[C@@H]2c1ccc(Oc2ccccc2)cc1` (racemic), the Efficacy in assay [1] was 118%. Further, on Bile acid receptor (read-out: EC50), the EC50 is 1300 nM.

Consider `COc1ccccc1Oc1ccc([C@H]2S[C@@H](C)C(=O)Nc3c2c(C)nn3-c2ccccc2C)cc1` (racemic), for which the Efficacy in assay [1] amounted to 240%. In assay [2], the Activity entry was “Dose-dependent effect”. The EC50 at Bile acid receptor (read-out: EC50) turned out to be 1700 nM. Besides, in assay [3], the outcome was inactive. Besides, in assay [4], the result was Active.

Regarding `COc1cccc(Oc2ccc([C@H]3S[C@@H](C)C(=O)Nc4c3c(C)nn4-c3ccccc3C)cc2)c1` (racemic), the Efficacy in assay [1] was found to be 120%. On Bile acid receptor (read-out: EC50), the EC50 came out at 1700 nM.

Turning to `COc1ccc(Oc2ccc([C@H]3S[C@@H](C)C(=O)Nc4c3c(C)nn4-c3ccccc3C)cc2)cc1` (racemic), in assay [1], the Efficacy was 70%. Also, on Bile acid receptor (read-out: EC50), the 50% effective concentration (EC50) was determined as 2200 nM.

As to `Cc1ccccc1-n1nc(C)c2c1NC(=O)[C@H](C)S[C@@H]2c1ccc(Oc2ccccc2C(=O)O)cc1` (racemic), on Bile acid receptor, the EC50 result is reported as “Not Active”.

For `Cc1ccccc1-n1nc(C)c2c1NC(=O)[C@H](C)S[C@@H]2c1ccc(Oc2cccc(C(=O)O)c2)cc1` (racemic), the EC50 result on Bile acid receptor is “Not Active”.

As for `Cc1ccccc1-n1nc(C)c2c1NC(=O)[C@H](C)S[C@@H]2c1ccc(Oc2ccc(C(=O)O)cc2)cc1` (racemic), the EC50 result at Bile acid receptor is recorded as “Not Active”.

For `Cc1ccccc1-n1nc(C)c2c1NC(=O)[C@H](C)S[C@@H]2c1ccc(OCc2ccccc2)cc1` (racemic), at Bile acid receptor, the EC50 entry is “Not Active”.

For `COc1cc([C@H]2S[C@@H](C)C(=O)Nc3c2c(C)nn3-c2ccccc2C)ccc1Oc1ccccc1` (racemic), the Efficacy in assay [1] was found to be 130%. Also, at Bile acid receptor (read-out: EC50), the EC50 came to 1900 nM.

Regarding `Cc1cccc(-n2nc(C)c3c2NC(=O)[C@H](C)S[C@@H]3c2ccc(Oc3ccccc3)cc2)c1` (racemic), the Efficacy in assay [1] came to 22%. For the same compound, the EC50 at Bile acid receptor (read-out: EC50) is 2400 nM.

Consider `Cc1ccc(-n2nc(C)c3c2NC(=O)[C@H](C)S[C@@H]3c2ccc(Oc3ccccc3)cc2)cc1` (racemic), for which the Efficacy in assay [1] came out at 11%. For the same compound, the EC50 at Bile acid receptor (read-out: EC50) turned out to be 3400 nM.

For the compound `CCc1ccccc1-n1nc(C)c2c1NC(=O)[C@H](C)S[C@@H]2c1ccc(Oc2ccccc2)cc1` (racemic), the Efficacy in assay [1] amounted to 190%. The Activity result in assay [2] and in assay [3] was “Dose-dependent effect” in each case. Moreover, on Bile acid receptor (read-out: EC50), the EC50 came to 1100 nM. Moreover, the outcome in assay [4] was Active.

Take `CCCc1ccccc1-n1nc(C)c2c1NC(=O)[C@H](C)S[C@@H]2c1ccc(Oc2ccccc2)cc1` (racemic): the Efficacy in assay [1] worked out at 240%. In assay [2], the Activity result was “Dose-dependent effect”. The EC50 at Bile acid receptor (read-out: EC50) was 1100 nM. For the same compound, the outcome in assay [3] was inactive. The result in assay [4] was Active.

In the case of `Cc1nn(-c2ccccc2C(C)C)c2c1[C@@H](c1ccc(Oc3ccccc3)cc1)S[C@@H](C)C(=O)N2` (racemic), in assay [1], the Efficacy worked out at 174%. Moreover, at Bile acid receptor (read-out: EC50), the EC50 turned out to be 1900 nM.

With `Cc1nn(-c2ccccc2C(F)(F)F)c2c1C(c1ccc(Oc3ccccc3)cc1)SC(C)C(=O)N2` (racemic), in assay [1], the Efficacy was determined as 50%. Also, the EC50 on Bile acid receptor (read-out: EC50) stood at 2000 nM.

With `Cc1nn(-c2ccccc2I)c2c1C(c1ccc(Oc3ccccc3)cc1)SC(C)C(=O)N2` (racemic), in assay [1], the Efficacy worked out at 130%. Also, at Bile acid receptor (read-out: EC50), the EC50 is 1300 nM.

For `COc1ccccc1-n1nc(C)c2c1NC(=O)[C@H](C)S[C@@H]2c1ccc(Oc2ccccc2)cc1` (racemic), the Efficacy in assay [1] was 37%. In addition, on Bile acid receptor (read-out: EC50), the EC50 amounted to 3300 nM.
